Reference: ChEMBL document CHEMBL5653631, “A Potent and Selective ULK1 Inhibitor Suppresses Autophagy and Sensitizes Cancer Cells to Nutrient Stress” (iScience, 2018)
Values belong to the compound of their own block, whether it stands above or below them.

How the values were obtained:
[1] = target: Serine/threonine-protein kinase 10 (Homo sapiens) (UniProt O94804); assay: Inhibition of human recombinant LOK at 500 nM related to control ULK1
[2] = target: T1, Beta-adrenergic receptor kinase 1 (Homo sapiens) (UniProt P25098); assay: Inhibition of human recombinant BARK1 at 500 nM related to control ULK1
T1 sequence (whole entry): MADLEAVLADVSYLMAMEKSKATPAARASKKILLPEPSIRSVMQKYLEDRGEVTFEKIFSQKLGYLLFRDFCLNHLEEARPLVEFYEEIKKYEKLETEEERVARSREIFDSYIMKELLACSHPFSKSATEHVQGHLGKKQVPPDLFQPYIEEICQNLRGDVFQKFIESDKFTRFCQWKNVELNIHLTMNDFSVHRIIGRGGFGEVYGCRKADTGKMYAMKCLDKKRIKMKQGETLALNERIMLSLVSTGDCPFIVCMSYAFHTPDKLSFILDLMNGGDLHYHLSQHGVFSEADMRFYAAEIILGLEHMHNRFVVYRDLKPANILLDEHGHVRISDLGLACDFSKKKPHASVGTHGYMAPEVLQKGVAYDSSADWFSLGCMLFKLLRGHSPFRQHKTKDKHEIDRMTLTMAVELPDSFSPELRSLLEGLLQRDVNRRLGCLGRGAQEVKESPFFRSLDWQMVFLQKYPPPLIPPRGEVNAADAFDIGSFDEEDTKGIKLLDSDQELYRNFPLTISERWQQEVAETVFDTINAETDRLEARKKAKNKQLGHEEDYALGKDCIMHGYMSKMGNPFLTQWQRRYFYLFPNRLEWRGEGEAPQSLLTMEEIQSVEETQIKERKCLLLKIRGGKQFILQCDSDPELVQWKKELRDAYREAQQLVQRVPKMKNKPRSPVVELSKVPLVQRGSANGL

[3] = target: Serine/threonine-protein kinase 32A (Homo sapiens) (UniProt Q8WU08); assay: Inhibition of human recombinant YANK1 at 500 nM in presence of ATP by radiometric assay relative to control
Sequence of Serine/threonine-protein kinase 32A (Homo sapiens) (Q8WU08 whole entry): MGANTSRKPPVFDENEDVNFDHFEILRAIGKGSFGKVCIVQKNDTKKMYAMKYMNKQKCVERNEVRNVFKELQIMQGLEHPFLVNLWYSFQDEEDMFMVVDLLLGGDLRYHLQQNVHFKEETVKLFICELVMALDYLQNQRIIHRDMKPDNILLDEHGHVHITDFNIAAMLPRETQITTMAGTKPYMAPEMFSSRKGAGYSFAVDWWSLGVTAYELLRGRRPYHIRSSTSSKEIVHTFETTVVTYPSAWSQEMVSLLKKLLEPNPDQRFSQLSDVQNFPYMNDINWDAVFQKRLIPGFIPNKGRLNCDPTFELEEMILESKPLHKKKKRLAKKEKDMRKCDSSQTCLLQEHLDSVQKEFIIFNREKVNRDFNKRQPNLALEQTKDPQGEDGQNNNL

[4] = target: Vascular endothelial growth factor receptor 3 (Homo sapiens) (UniProt P35916); assay: Inhibition of human recombinant FLT4 at 500 nM in presence of ATP by radiometric assay relative to control
Sequence of Vascular endothelial growth factor receptor 3 (Homo sapiens) (P35916 whole entry): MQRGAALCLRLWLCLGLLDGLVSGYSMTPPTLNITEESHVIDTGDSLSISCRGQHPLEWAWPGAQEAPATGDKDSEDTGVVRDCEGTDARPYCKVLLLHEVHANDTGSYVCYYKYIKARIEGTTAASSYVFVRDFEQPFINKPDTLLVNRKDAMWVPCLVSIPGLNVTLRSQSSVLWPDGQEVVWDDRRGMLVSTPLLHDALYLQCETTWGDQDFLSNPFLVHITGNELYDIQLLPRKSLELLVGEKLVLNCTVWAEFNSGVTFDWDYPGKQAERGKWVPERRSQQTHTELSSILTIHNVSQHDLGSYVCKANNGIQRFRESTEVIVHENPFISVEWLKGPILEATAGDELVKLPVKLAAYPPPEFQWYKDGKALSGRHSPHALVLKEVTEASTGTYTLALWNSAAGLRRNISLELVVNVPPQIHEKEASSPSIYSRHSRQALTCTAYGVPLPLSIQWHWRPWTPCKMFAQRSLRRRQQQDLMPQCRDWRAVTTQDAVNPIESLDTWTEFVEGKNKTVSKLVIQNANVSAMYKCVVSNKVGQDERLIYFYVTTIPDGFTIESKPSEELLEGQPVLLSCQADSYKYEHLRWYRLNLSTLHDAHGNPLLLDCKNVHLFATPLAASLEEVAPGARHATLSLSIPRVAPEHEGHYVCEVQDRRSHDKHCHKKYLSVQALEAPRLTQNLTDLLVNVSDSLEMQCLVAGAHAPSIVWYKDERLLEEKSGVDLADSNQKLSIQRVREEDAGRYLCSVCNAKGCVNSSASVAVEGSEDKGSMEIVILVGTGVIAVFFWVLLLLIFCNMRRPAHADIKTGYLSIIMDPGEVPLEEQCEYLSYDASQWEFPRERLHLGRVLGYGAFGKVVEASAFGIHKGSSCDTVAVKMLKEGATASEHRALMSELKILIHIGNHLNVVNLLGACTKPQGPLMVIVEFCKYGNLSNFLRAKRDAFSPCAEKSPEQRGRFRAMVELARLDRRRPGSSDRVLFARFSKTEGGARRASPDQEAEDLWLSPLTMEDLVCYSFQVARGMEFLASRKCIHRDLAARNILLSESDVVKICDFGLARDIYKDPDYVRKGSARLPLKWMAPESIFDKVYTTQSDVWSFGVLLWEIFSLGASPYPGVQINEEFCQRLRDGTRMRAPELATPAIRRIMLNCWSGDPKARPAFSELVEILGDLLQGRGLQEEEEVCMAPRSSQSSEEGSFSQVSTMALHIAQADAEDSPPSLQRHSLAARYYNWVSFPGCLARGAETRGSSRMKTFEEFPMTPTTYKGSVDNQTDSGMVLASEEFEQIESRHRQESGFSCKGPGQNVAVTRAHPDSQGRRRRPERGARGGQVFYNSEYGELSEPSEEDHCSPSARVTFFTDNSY

[5] = target: Mitogen-activated protein kinase 11 (Homo sapiens) (UniProt Q15759); assay: Inhibition of human recombinant p38beta at 500 nM in presence of ATP by radiometric assay relative to control
Sequence of Mitogen-activated protein kinase 11 (Homo sapiens) (Q15759 whole entry): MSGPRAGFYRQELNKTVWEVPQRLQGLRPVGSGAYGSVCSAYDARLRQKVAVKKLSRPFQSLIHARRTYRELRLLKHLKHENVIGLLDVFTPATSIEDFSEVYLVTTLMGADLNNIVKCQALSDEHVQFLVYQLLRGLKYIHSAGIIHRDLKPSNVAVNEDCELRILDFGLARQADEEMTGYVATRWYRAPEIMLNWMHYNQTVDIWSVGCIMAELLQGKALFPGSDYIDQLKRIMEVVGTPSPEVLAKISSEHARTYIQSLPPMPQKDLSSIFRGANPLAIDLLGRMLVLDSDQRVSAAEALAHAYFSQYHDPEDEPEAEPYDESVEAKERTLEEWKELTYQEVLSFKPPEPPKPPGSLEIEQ

[6] = target: T2, Serine/threonine-protein kinase Nek11 (Homo sapiens) (UniProt Q8NG66); assay: Inhibition of human recombinant NEK11 at 500 nM related to control ULK1
T2 sequence (whole entry): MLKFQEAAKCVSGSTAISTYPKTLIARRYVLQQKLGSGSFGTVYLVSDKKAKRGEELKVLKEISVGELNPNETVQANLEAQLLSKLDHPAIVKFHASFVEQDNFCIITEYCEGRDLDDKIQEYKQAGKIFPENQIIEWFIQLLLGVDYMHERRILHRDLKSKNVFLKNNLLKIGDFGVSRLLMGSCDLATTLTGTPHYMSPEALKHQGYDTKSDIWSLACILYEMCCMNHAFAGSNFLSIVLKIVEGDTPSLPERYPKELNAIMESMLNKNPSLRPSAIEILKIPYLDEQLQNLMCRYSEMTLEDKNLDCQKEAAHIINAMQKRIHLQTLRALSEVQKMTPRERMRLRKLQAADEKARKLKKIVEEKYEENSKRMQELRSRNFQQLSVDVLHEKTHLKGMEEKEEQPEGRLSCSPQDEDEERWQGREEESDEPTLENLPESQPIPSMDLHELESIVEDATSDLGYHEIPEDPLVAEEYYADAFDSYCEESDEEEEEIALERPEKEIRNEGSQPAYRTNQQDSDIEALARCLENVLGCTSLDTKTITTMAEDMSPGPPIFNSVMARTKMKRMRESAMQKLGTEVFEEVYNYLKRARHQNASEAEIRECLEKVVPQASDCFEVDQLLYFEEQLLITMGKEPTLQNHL

[7] = target: Platelet-derived growth factor receptor alpha (Homo sapiens) (UniProt P16234); assay: Inhibition of human recombinant PDGFRa at 15 nM in presence of ATP by radiometric assay relative to control
[8] = target: T2, Serine/threonine-protein kinase Nek11 (Homo sapiens); assay: Inhibition of human recombinant NEK11 at 40 nM related to control ULK1
[9] = target: T3, Inhibitor of nuclear factor kappa-B kinase subunit beta (Homo sapiens) (UniProt O14920); assay: Inhibition of human recombinant IKKb at 40 nM related to control ULK1
T3 sequence (whole entry): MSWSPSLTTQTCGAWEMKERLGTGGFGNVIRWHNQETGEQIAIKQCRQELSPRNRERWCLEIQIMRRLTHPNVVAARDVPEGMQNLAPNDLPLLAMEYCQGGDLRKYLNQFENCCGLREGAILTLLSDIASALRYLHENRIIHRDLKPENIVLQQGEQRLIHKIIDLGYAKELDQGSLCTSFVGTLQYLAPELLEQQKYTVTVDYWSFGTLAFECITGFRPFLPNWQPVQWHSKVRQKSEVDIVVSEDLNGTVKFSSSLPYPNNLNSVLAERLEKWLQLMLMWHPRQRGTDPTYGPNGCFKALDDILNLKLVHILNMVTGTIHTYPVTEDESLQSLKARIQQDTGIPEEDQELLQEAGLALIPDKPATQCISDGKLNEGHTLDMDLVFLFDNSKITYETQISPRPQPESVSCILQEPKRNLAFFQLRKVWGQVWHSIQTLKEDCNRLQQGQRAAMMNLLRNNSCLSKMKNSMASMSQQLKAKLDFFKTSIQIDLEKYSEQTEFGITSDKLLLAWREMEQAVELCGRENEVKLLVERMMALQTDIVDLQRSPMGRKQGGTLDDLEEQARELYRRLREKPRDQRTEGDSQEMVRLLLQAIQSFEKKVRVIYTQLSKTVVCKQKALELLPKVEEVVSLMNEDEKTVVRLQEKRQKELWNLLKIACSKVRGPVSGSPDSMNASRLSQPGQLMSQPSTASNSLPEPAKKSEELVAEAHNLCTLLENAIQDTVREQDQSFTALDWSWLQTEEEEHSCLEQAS

[10] = target: Tyrosine-protein kinase JAK2 (Homo sapiens) (UniProt O60674); assay: Inhibition of human recombinant JAK2 at 40 nM in presence of ATP by radiometric assay relative to control
Sequence of Tyrosine-protein kinase JAK2 (Homo sapiens) (O60674 whole entry): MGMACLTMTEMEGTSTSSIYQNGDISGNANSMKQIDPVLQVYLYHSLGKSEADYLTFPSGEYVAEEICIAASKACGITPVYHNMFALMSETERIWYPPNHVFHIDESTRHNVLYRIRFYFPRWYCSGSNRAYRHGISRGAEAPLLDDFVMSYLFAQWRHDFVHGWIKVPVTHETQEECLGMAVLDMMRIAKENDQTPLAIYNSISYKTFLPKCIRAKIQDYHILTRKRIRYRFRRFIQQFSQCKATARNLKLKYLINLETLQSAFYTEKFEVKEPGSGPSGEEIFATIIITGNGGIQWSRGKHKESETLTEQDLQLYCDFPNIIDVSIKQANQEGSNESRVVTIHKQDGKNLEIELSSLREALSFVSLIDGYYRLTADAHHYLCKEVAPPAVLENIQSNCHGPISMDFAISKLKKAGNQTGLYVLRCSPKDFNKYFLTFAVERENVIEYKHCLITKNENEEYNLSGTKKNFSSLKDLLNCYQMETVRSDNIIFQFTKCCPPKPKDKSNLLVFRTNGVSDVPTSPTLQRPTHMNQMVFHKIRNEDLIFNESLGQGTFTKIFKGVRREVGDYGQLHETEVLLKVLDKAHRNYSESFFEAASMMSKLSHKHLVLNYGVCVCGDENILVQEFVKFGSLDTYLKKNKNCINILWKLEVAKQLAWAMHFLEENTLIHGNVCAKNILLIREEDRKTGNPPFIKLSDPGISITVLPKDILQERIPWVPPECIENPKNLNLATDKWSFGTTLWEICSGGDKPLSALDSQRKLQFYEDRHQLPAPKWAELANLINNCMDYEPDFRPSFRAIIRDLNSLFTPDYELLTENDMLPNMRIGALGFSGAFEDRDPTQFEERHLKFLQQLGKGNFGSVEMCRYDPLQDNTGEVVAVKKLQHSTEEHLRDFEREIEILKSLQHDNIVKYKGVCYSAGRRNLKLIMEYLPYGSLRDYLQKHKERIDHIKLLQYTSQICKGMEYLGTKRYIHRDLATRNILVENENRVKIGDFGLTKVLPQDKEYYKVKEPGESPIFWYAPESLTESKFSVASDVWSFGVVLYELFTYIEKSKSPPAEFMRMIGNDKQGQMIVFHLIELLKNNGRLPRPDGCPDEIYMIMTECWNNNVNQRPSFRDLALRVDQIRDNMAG

[11] = target: RAC-gamma serine/threonine-protein kinase (Homo sapiens) (UniProt Q9Y243); assay: Inhibition of human recombinant AKT3 at 40 nM related to control ULK1
Sequence of RAC-gamma serine/threonine-protein kinase (Homo sapiens) (Q9Y243 whole entry): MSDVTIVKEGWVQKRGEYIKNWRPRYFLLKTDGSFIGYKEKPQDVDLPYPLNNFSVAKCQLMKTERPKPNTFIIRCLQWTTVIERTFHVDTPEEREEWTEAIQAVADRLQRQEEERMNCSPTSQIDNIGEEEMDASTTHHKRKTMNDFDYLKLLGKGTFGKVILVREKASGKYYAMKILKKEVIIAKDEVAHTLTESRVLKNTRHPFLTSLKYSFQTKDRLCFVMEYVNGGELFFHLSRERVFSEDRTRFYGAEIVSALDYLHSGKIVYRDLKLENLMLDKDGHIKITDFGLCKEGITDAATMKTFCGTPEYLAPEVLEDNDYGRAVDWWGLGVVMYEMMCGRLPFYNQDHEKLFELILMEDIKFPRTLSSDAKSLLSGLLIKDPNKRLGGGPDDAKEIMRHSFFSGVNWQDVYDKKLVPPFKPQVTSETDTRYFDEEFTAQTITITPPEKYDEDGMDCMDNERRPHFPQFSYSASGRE
In short: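 Radiometric activity assays in a panel of 327 human recombinant kinases, each run in duplicate at one inhibitor concentration. Activity remaining is expressed as percent of vehicle control, and percent inhibition is calculated as 100% minus percent activity remaining.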

Sequence of Serine/threonine-protein kinase 10 (Homo sapiens) (O94804 whole entry, looked up): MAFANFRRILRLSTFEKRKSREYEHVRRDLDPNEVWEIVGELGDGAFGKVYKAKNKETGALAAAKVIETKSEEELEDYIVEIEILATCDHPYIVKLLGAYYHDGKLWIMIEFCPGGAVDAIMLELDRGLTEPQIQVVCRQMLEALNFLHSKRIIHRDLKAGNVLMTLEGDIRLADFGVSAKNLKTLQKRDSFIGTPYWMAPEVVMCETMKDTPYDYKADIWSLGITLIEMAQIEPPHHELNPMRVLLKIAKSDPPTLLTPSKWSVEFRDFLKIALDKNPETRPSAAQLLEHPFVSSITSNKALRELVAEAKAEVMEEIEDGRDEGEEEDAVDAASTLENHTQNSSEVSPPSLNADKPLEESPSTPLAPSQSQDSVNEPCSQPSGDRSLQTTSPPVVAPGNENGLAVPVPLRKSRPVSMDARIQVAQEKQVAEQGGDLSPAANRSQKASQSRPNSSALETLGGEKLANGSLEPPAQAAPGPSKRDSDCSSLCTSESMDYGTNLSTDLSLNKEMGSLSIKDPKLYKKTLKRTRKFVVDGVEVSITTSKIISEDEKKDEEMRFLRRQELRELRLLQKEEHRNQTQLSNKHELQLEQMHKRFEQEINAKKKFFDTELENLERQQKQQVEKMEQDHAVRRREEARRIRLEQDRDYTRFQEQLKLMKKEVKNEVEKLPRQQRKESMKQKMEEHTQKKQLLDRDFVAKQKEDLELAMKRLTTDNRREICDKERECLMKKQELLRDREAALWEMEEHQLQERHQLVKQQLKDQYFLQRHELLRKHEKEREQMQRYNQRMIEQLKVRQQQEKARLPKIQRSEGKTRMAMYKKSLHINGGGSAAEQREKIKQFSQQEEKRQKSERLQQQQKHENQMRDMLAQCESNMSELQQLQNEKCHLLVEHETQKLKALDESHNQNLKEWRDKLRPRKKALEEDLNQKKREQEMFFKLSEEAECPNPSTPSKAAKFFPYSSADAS

fold change (FC) [1]: 0 | fold change (FC) [2]: 0.11 | inhibition [3]: 0% | inhibition [4]: 23% | inhibition [5]: 2% | fold change (FC) [6]: 0.11
SMILES: CNC(=O)c1ccccc1Oc1nc(Nc2cc(OC)c(OC)c(OC)c2)ncc1Br

inhibition [7]: 5%
SMILES: CC(C)[C@H](NC(=O)c1cc(-c2cnn3cc(-c4ccc(OCCN5CCCCC5)cc4)cnc23)cs1)C(F)(F)F

fold change (FC) [8]: 0.11 | fold change (FC) [9]: 0 | inhibition [10]: 0% | fold change (FC) [11]: 0.03
SMILES: O=C(N[C@@H](C1CC1)C(F)(F)F)c1cc(-c2cnn3cc(-c4ccc(F)cc4)cnc23)cs1
